Data set [1] in a line: Permeability by PAMPA. In kind it is ADME. The following applies: read-out: permeability. The gist of the method: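 PAMPA permeability measured at pH 6.5.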
Data set [2] in a line: Tmax in mouse at 3 mg/kg, po. In kind it is ADME, organism-based. Also on record: dose 3 mg/kg, route oral. To be noted: in vivo.
Data set [3] can be described thus: AUC (0 to infinity) in mouse at 1 mg/kg, iv. In kind it is ADME, organism-based. The following applies: plasma. Also on record: time infinity, dose 1 mg/kg, route intravenous.
A short description of data set [4]: Apparent permeability across human Caco-2 cells. The format is ADME, cell-based. Background: Caco-2 cells form a polarised layer with tight junctions and transporters.
A short description of data set [5]: AUC (0 to infinity) in mouse at 3 mg/kg, po. In kind it is ADME, organism-based. Also on record: time infinity, dose 3 mg/kg, route oral. To be noted: plasma.
Data set [6] is described as follows: Volume of distribution at steady state in mouse at 1 mg/kg, iv. In kind it is ADME, organism-based. Also on record: dose 1 mg/kg, route intravenous. To be noted: in vivo, read-out: Vdss.
A short description of data set [7]: Bioavailability in mouse at 3 mg/kg, po. To be noted: in vivo.

Consider `O=C(NC1CC2CCC(C1)N2Cc1ccc2cc(F)ccc2c1)c1ccccc1-c1ccccc1` (stereo not given), for which the Papp in data set [1] was more than 30 ×10⁻⁶ cm/s.
Usually Tmax stands for the time from dosing to the highest level. The term AUC(0-inf) denotes total exposure, with the tail of the curve extrapolated. A word on the bioavailability: it is dose-corrected exposure relative to a reference, in per cent. High values mean much systemic uptake, low ones little systemic uptake. For the compound `O=C(C=C1CCN(C(=O)c2ccccc2O)CC1)N[C@@H]1CCN(Cc2ccc3cc(F)ccc3c2)C1`, the time to peak (Tmax) in data set [2] stood at 48 min. The AUC(0-inf) in data set [3] is 190 ng·h/mL; in data set [5], 200 ng·h/mL. Besides, in data set [4], the Papp stood at 4 ×10⁻⁶ cm/s. Besides, in data set [6], the Vd was determined as 9.88 L/kg. The same compound gave a bioavailability in data set [7] of 35%.
Regarding `Cc1ccc(C(=O)N2CCC(=CC(=O)N[C@@H]3CCN(Cc4ccc5cc(F)ccc5c4)C3)CC2)c(O)c1`, in data set [1], the Papp was 27.3 ×10⁻⁶ cm/s.
Same read-out and setting: with `O=C(NC1CC2CCC(C1)N2Cc1ccc2cc(F)ccc2c1)c1cc[n+]([O-])cc1C(=O)N1CCCCC1` (stereo not given) the figure was 4.7 ×10⁻⁶ cm/s; with `O=C(C=C1CCN(C(=O)c2ccccc2)CC1)N[C@@H]1CCN(Cc2ccc3cc(F)ccc3c2)C1`, 19.9 ×10⁻⁶ cm/s.

For the origin of these results see ChEMBL document CHEMBL1153499, “Synthesis, biological evaluation, and metabolic stability of acrylamide derivatives as novel CCR3 antagonists” (Bioorg Med Chem, 2009).
